Data as given in ChEMBL document CHEMBL2151029, “Synthesis of N-(5-chloro-6-(quinolin-3-yloxy)pyridin-3-yl)benzenesulfonamide derivatives as non-TZD peroxisome proliferator-activated receptor γ (PPARγ) agonist” (Eur J Med Chem, 2012).

How the values were obtained:
[1] = biological target: T1, Peroxisome proliferator-activated receptor gamma (Mus musculus) (UniProt P37238); experiment: Agonist activity at PPARgamma receptor in mouse 3T3-L1 cells assessed as adipogenesis at 20 ug/mL relative to insulin; format: functional, cell-based
T1 sequence (whole entry): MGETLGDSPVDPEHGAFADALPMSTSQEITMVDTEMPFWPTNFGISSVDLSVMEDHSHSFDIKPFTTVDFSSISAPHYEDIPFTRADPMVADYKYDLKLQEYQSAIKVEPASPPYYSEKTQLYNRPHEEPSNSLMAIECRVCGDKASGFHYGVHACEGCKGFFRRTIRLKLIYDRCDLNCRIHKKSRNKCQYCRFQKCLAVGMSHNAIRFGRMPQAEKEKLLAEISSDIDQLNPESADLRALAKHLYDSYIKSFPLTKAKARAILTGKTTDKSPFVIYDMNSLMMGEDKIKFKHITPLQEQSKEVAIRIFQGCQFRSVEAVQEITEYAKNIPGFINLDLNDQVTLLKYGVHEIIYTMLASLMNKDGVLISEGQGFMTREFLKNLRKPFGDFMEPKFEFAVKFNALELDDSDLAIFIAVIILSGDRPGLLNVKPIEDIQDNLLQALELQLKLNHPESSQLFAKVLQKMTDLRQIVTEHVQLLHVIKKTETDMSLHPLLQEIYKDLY
In short: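 3T3-L1 cells were treated with compound at 20 µg/ml in the presence of insulin and adipogenesis was measured. The response to a potent PPARγ full agonist at 1 µM was set as 100%. Emax (%) is the maximal adipogenic activity with test compound.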

[2] = biological target: T2, Peroxisome proliferator-activated receptor gamma (Homo sapiens) (UniProt P37231); experiment: Agonist activity at human PPARgamma receptor expressed in HEK293 cells at 10 uM relative to PPARgamma full agonist at 1 uM
T2 sequence (whole entry): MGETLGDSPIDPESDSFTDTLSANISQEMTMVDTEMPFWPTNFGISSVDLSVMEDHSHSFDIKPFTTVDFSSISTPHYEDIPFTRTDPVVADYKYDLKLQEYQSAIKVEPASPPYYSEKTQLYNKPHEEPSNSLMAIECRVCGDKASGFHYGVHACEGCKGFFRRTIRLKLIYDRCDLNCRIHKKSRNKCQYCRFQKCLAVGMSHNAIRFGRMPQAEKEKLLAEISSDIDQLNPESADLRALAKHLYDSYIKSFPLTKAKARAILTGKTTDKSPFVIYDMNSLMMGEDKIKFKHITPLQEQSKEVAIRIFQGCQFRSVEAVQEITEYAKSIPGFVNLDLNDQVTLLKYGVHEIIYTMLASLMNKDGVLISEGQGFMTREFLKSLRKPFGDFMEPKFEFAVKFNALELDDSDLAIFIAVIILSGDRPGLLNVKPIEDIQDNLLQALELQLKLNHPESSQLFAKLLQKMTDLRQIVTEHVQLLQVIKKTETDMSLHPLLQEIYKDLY

[3] = Tmax in db/db mouse at 100 mg/kg, po; format: ADME, organism-based; design: dose 100 mg/kg, route oral; settings: in vivo
In short: (§1)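 Female db/db mice received a single 100 mg/kg oral dose as a suspension in 0.5% CMC and Tween 80 (10 mL/kg), n = 4 per time point. Blood was drawn at 0.08 to 8.0 h and plasma was kept at -80 °C. Compound levels were measured by HPLC. Parameters came from non-compartmental analysis: Cmax and Tmax read directly, λz from terminal log-linear regression, T1/2 = 0.693/λz.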

[4] = Cmax in db/db mouse at 100 mg/kg, po; format: ADME, organism-based; design: dose 100 mg/kg, route oral; settings: in vivo; in short: as §1
[5] = AUC (0 to 8 hrs) in db/db mouse at 100 mg/kg, po; format: ADME, organism-based; design: time < 8 hr, dose 100 mg/kg, route oral; settings: plasma; in short: as §1
[6] = Terminal elimination half life in db/db mouse at 100 mg/kg, po; format: ADME, organism-based; design: dose 100 mg/kg, route oral; settings: in vivo, read-out: beta t1/2 (converted); in short: as §1
Mus musculus [7] = experiment: Volume of distribution in db/db mouse at 100 mg/kg, po; format: ADME, organism-based; design: dose 100 mg/kg, route oral; settings: in vivo; in short: as §1
[8] = Clearance in db/db mouse at 100 mg/kg, po; format: ADME, organism-based; design: dose 100 mg/kg, route oral; settings: in vivo; in short: as §1
Mus musculus [9] = experiment: Antihyperglycemic activity in db/db mouse assessed as plasma glucose reduction at 50 mg/kg administered BID for 10 days relative to control; format: functional; design: scale not given: the % may be the effect or the level left
In short: (§2)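 Male db/db mice, 5 to 7 weeks old and bred in-house, were fed a chow diet and dosed b.i.d. for 10 days. Plasma glucose and body weight gain were assessed at the end of the study.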

Mus musculus [10] = experiment: Toxicity in db/db mouse assessed as body weight gain at 50 mg/kg administered BID relative to control; format: organism-based; design: dose 50 mg/kg; settings: in vivo; in short: as §2
[11] = Drug excretion in db/db mouse assessed as elimination rate constant at 100 mg/kg, po; format: ADME, organism-based; design: dose 100 mg/kg, route oral; settings: in vivo; in short: as §1
Mus musculus [12] = experiment: Antihyperglycemic activity in db/db mouse assessed as plasma glucose reduction at 5 mg/kg administered BID for 10 days relative to control; format: functional; design: scale not given: the % may be the effect or the level left; in short: as §2

Row | SMILES | Emax [1] [%] | Emax [2] [%] | also measured
1 | COc1ccc(S(=O)(=O)Nc2cnc(Oc3cnc4ccccc4c3)c(Cl)c2)cc1OC | 60 | 93 | Tmax [3]: 0.25 h; Cmax [4]: 33900 ng/mL; AUC(0-t) at 8 h [5]: 146000 ng·h/mL; half-life [6]: 2.99 h; Vd (Mus musculus [7]): 1.23 L/kg; CL/F [8]: 4.67 mL/min/kg; Activity (Mus musculus [9]): 40%; Activity (Mus musculus [10]): 9%; k el [11]: 6.39e-05 s⁻¹
2 | O=S(=O)(Nc1cnc(Oc2cnc3ccccc3c2)c(Cl)c1)c1cccc(C(F)(F)F)c1 | 75 | 50 | 
3 | COc1ccc(OC)c(S(=O)(=O)Nc2cnc(Oc3cnc4ccccc4c3)c(Cl)c2)c1 | 54 | 71 | 
4 | O=S(=O)(Nc1cnc(Oc2cnc3ccccc3c2)c(Cl)c1)c1ccc(C(F)(F)F)cc1Cl | 57 | 86 | 
5 | O=S(=O)(Nc1cnc(Oc2cnc3ccccc3c2)c(Cl)c1)c1ccc(F)c(F)c1 | 95 | 86 | Tmax [3]: 0.5 h; Cmax [4]: 8330 ng/mL; AUC(0-t) at 8 h [5]: 25400 ng·h/mL; half-life [6]: 1.76 h; Vd (Mus musculus [7]): 4.78 L/kg; CL/F [8]: 31.2 mL/min/kg; k el [11]: 0.000108 s⁻¹
6 | Cc1cccc(S(=O)(=O)Nc2cnc(Oc3cnc4ccccc4c3)c(Cl)c2)c1 | 90 | 36 | 
7 | O=S(=O)(Nc1cnc(Oc2cnc3ccccc3c2)c(Cl)c1)c1ccc(F)c(Cl)c1 | 56 | 28 | 
8 | CN(CCOc1ccc(CC2SC(=O)NC2=O)cc1)c1ccccn1 (stereo not given) [ROSIGLITAZONE] |  |  | Activity (Mus musculus [12]): 52%
9 | O=S(=O)(Nc1cnc(Oc2cnc3ccccc3c2)c(Cl)c1)c1ccc(Cl)c(Cl)c1 | 35 | 56 | 

Now from value to compound, other results behind:

Row | Emax [1] [%] | Emax [2] [%] | SMILES | also measured
10 | 73 | 83 | Cc1cc(F)ccc1S(=O)(=O)Nc1cnc(Oc2cnc3ccccc3c2)c(Cl)c1 | 
11 | 51 | 39 | O=S(=O)(Nc1cnc(Oc2cnc3ccccc3c2)c(Cl)c1)c1ccc(F)cc1Cl | 
12 | 80 | 62 | O=S(=O)(Nc1cnc(Oc2cnc3ccccc3c2)c(Cl)c1)c1cccc(F)c1 | 
13 | 95 | 43 | Cc1ccccc1S(=O)(=O)Nc1cnc(Oc2cnc3ccccc3c2)c(Cl)c1 | 
14 | 67 | 31 | Cc1ccc(S(=O)(=O)Nc2cnc(Oc3cnc4ccccc4c3)c(Cl)c2)c(C)c1 | 
15 | 56 | 32 | O=S(=O)(Nc1cnc(Oc2cnc3ccccc3c2)c(Cl)c1)c1ccc(F)cc1F | 
